Source: ChEMBL document CHEMBL3351630, “ent-Kaurane diterpenes from the stem bark of Annona vepretorum (Annonaceae) and cytotoxic evaluation” (Bioorg Med Chem Lett, 2014)
pIC50: −log10 of the molar value.

Legend:
K562 [1] = assay: Cytotoxicity against human K562 cells after 72 hrs by alamar blue assay; type: functional, cell-based; conditions: K562, 72 h
In short: (§1)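 Tumour lines grown in RPMI-1640 with 10% FBS, 2 mM L-glutamine, gentamycin, at 37°C/5% CO2, mycoplasma-free, used in exponential growth. Alamar blue added 4 h before end, absorbance 570/600 nm. IC50 by nonlinear regression, three independent experiments in duplicate.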

[2] = Cytotoxicity against mouse B16F10 cells after 72 hrs by alamar blue assay; type: functional, cell-based; conditions: B16-F10, 72 h; in short: as §1
HepG2 = assay: Cytotoxicity against human HepG2 cells after 72 hrs by alamar blue assay; type: functional, cell-based; conditions: HepG2, 72 h; in short: as §1
[3] = Cytotoxicity against human HL60 cells after 72 hrs by alamar blue assay; type: functional, cell-based; conditions: HL-60, 72 h; in short: as §1
K562 [4] = assay: Selectivity index, ratio of IC50 for concanavalin-A stimulated human PBMCs to IC50 for human K562 cells
In short: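 SI calculated as IC50 in ConA-stimulated PBMC divided by IC50 in K562, both from 72 h alamar blue assays.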

PBMC = assay: Cytotoxicity against concanavalin-A stimulated human PBMC after 72 hrs by alamar blue assay; type: cell-based
In short: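 ConA 10 µg/mL added at culture start; compounds (0.39–25 µg/mL, DMSO) added after 24 h, 72 h incubation. Alamar blue added 24 h before end, absorbance 570/600 nm. IC50 by nonlinear regression, three independent experiments in duplicate.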

**Q.** Which results are given for `C=C1C[C@@]23CC[C@@H]4[C@](C)(C=O)[C@H](O)CC[C@@]4(C)[C@@H]2CC[C@H]1C3`?
**A.** pIC50 (K562 [1]): 5.08; pIC50 [2]: 4.16; pIC50 (HepG2): 4.29; pIC50 [3]: 4.48; Ratio IC50 (K562 [4]): 2.9; pIC50 (PBMC): 4.62

**Q.** With `C=C1C[C@@]23CC[C@@H]4[C@](C)(CO)[C@H](O)CC[C@@]4(C)[C@@H]2CC[C@H]1C3` as the compound, how does the pIC50 (K562 [1]) read?
**A.** 4.09

**Q.** What about the pIC50 [2] of the same compound?
**A.** 4.09

**Q.** And the pIC50 (HepG2)?
**A.** 4.09

**Q.** And the pIC50 [3]?
**A.** 4.09

**Q.** What about the pIC50 (PBMC) of the same compound?
**A.** 4.53

**Q.** Which results are given for `C=C1C[C@@]23CC[C@@H]4C(C)(C)[C@H](O)CC[C@@]4(C)[C@@H]2CC[C@H]1C3`?
**A.** pIC50 (K562 [1]): 4.99; pIC50 [2]: 4.18; pIC50 (HepG2): 4.17; pIC50 [3]: 4.47; pIC50 (PBMC): 4.65

**Q.** With `C=C1C[C@@]23CC[C@@H]4C(C)(C)[C@H](OC(C)=O)CC[C@@]4(C)[C@@H]2CC[C@H]1C3` as the compound, how does the pIC50 (K562 [1]) read?
**A.** < 4.12

**Q.** What about the pIC50 [2] of the same compound?
**A.** < 4.12

**Q.** What about the pIC50 (HepG2) of the same compound?
**A.** < 4.12

**Q.** And the pIC50 [3]?
**A.** < 4.12

**Q.** And the pIC50 (PBMC)?
**A.** < 4.12

**Q.** With `C=C1C[C@@]23CC[C@H]4[C@@](C)(CC[C@@H](O)[C@@]4(C)C(=O)O)[C@@H]2CC[C@H]1C3` as the compound, how does the pIC50 (K562 [1]) read?
**A.** 4.20

**Q.** And the pIC50 [2]?
**A.** < 4.10

**Q.** What about the pIC50 (HepG2) of the same compound?
**A.** < 4.10

**Q.** And the pIC50 [3]?
**A.** 4.12

**Q.** What about the pIC50 (PBMC) of the same compound?
**A.** < 4.10

**Q.** With `COc1cccc2c1C(=O)c1c(O)c3c(c(O)c1C2=O)C[C@@](O)(C(=O)CO)C[C@@H]3O[C@H]1C[C@H](N)[C@H](O)[C@H](C)O1` [DOXORUBICIN] as the compound, how does the pIC50 (K562 [1]) read?
**A.** 5.90

**Q.** What about the pIC50 [2] of the same compound?
**A.** 5.37

**Q.** And the pIC50 (HepG2)?
**A.** 6.38

**Q.** What about the pIC50 [3] of the same compound?
**A.** 5.82

**Q.** And the “Ratio IC50” value (K562 [4])?
**A.** 7.5

**Q.** And the pIC50 (PBMC)?
**A.** 5.03

**Q.** Which results are given for `C=C1C[C@@]23CC[C@H]4[C@@](C)(CCC[C@@]4(C)C(=O)O)[C@@H]2CC[C@@H]1C3` [KAURENOIC ACID]?
**A.** pIC50 (K562 [1]): 4.14; pIC50 [2]: 4.26; pIC50 (HepG2): 4.29; pIC50 [3]: 4.36; pIC50 (PBMC): 4.09
